Test results as given in ChEMBL document CHEMBL1275556, “High prevalence of plasmid-mediated quinolone resistance genes qnr and aac(6')-Ib-cr in clinical isolates of Enterobacteriaceae from nine teaching hospitals in China” (2008).
In brackets after ≈: the same amount, converted by molar mass.

How the values were obtained:
[1] = tested on: Klebsiella pneumoniae; assay: Antimicrobial activity against aac(6')-Ib-cr-positive Klebsiella pneumoniae GZ40T harboring qnrB gene by agar dilution method in presence of Tazobactam; assay type: functional
Method in brief: (§1)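 MICs were determined by the CLSI agar dilution method (M7-A7) and interpreted against CLSI M100-S17 breakpoints.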

[2] = tested on: Citrobacter freundii; assay: Antimicrobial activity against aac(6')-Ib-cr-positive Citrobacter freundii JN1 harboring GyrA T83I, ParC S80I mutant, wild-type GyrB and qnrA genes by agar dilution method in presence of Tazobactam; assay type: functional
Method in brief: (§2)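 MICs were determined by CLSI agar dilution (M7-A7) and interpreted by CLSI M100-S17 breakpoints. The curator's line names the β-lactamase inhibitor added.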

[3] = tested on: Klebsiella pneumoniae; assay: Antimicrobial activity against aac(6')-Ib-cr-positive Klebsiella pneumoniae JN41T harboring qnrB gene by agar dilution method in presence of Tazobactam; assay type: functional
Method in brief: (§3)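 Transconjugants were made by conjugating a qnr/aac(6')-Ib-cr donor with azide-resistant E. coli J53. Selection used Trypticase soy agar with sodium azide 150 µg/ml and sulfamethoxazole 180 µg/ml. […] MICs were read by CLSI agar dilution (M7-A7) and interpreted per M100-S17.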

[4] = tested on: Escherichia coli; assay: Antimicrobial activity against aac(6')-Ib-cr-positive Escherichia coli FJ3 harboring GyrA S83L, ParC S80R mutant, wild-type GyrB and qnrB genes by agar dilution method in presence of Tazobactam; assay type: functional
Method in brief: (§4)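 MICs measured by CLSI agar dilution (M7-A7) and interpreted against CLSI M100-S17 breakpoints. Strains were clinical Enterobacteriaceae isolates or the azide-resistant E. coli J53 recipient.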

[5] = tested on: Klebsiella pneumoniae; assay: Antimicrobial activity against aac(6')-Ib-cr-negative Klebsiella pneumoniae SY22T harboring qnrS gene by agar dilution method in presence of Tazobactam; assay type: functional; method in brief: as §1
[6] = tested on: Enterobacter cloacae; assay: Antimicrobial activity against aac(6')-Ib-cr-negative Enterobacter cloacae SH39 harboring GyrA S83I, ParC S80I mutant, wild-type GyrB and qnrA genes by agar dilution method in presence of Tazobactam; assay type: functional; method in brief: as §1
[7] = tested on: Citrobacter freundii; assay: Antimicrobial activity against aac(6')-Ib-cr-negative Citrobacter freundii JN64 harboring GyrA T83I, wild-type ParC, GyrB and qnrA genes by agar dilution method in presence of Tazobactam; assay type: functional; method in brief: as §1
[8] = tested on: Citrobacter freundii; assay: Antimicrobial activity against aac(6')-Ib-cr-positive Citrobacter freundii JS33T harboring qnrA gene by agar dilution method in presence of Tazobactam; assay type: functional; method in brief: as §1
[9] = tested on: Citrobacter freundii; assay: Antimicrobial activity against aac(6')-Ib-cr-positive Citrobacter freundii TJ15T harboring wild-type GyrA, ParC, GyrB genes by agar dilution method in presence of Tazobactam; assay type: functional; method in brief: as §1
[10] = tested on: Citrobacter freundii; assay: Antimicrobial activity against aac(6')-Ib-cr-positive Citrobacter freundii JS33 harboring GyrA T83I mutant, wild-type ParC, GyrB, qnrA and qnrB genes by agar dilution method in presence of Tazobactam; assay type: functional; method in brief: as §1
[11] = tested on: Citrobacter freundii; assay: Antimicrobial activity against aac(6')-Ib-cr-positive Citrobacter freundii JN1T by agar dilution method in presence of Tazobactam; assay type: functional
Method in brief: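 MIC by CLSI agar dilution (M7-A7), with categories interpreted per CLSI M100-S17.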

[12] = tested on: Klebsiella pneumoniae; assay: Antimicrobial activity against aac(6')-Ib-cr-positive Klebsiella pneumoniae JN41 harboring GyrA S83I, ParC S80I mutant, wild-type GyrB and qnrB genes by agar dilution method; assay type: functional
Method in brief: (§5)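 MICs were determined on clinical isolates by CLSI agar dilution (M7-A7) and interpreted against CLSI M100-S17 breakpoints.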

[13] = tested on: Enterobacter cloacae; assay: Antimicrobial activity against aac(6')-Ib-cr-negative Enterobacter cloacae GZ51 harboring qnrA gene by agar dilution method; assay type: functional
[14] = tested on: Enterobacter cloacae; assay: Antimicrobial activity against aac(6')-Ib-cr-negative Enterobacter cloacae GZ47 harboring qnrB and qnrS genes by agar dilution method in presence of clavulanic acid; assay type: functional; method in brief: as §4
[15] = tested on: Enterobacter cloacae; assay: Antimicrobial activity against aac(6')-Ib-cr-negative Enterobacter cloacae SH39 harboring GyrA S83I, ParC S80I mutant, wild-type GyrB and qnrA genes by agar dilution method in presence of clavulanic acid; assay type: functional; method in brief: as §2
[16] = tested on: Enterobacter cloacae; assay: Antimicrobial activity against aac(6')-Ib-cr-negative Enterobacter cloacae FJ67T harboring qnrS gene by agar dilution method; assay type: functional
[17] = tested on: Citrobacter freundii; assay: Antimicrobial activity against aac(6')-Ib-cr-negative Citrobacter freundii JN64 harboring GyrA T83I, wild-type ParC, GyrB and qnrA genes by agar dilution method in presence of clavulanic acid; assay type: functional; method in brief: as §1
[18] = tested on: Citrobacter freundii; assay: Antimicrobial activity against aac(6')-Ib-cr-positive Citrobacter freundii JN1T by agar dilution method in presence of clavulanic acid; assay type: functional
Method in brief: (§6)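 Transconjugants came from conjugation of qnr and/or aac(6')-Ib-cr-carrying donors with azide-resistant E. coli J53. […] MICs were determined by CLSI agar dilution (M7-A7) and interpreted by M100-S17.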

[19] = tested on: Klebsiella pneumoniae; assay: Antimicrobial activity against aac(6')-Ib-cr-positive Klebsiella pneumoniae JN132T harboring qnrB gene by agar dilution method in presence of clavulanic acid; assay type: functional
Method in brief: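 Transconjugants came from conjugation of qnr and/or aac(6')-Ib-cr donors into azide-resistant E. coli J53. […] MICs were measured by CLSI agar dilution (M7-A7) and interpreted per M100-S17.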

[20] = tested on: Klebsiella pneumoniae; assay: Antimicrobial activity against aac(6')-Ib-cr-positive Klebsiella pneumoniae JN132 harboring GyrA S83I, ParC S80I mutant, wild-type GyrB and qnrB genes by agar dilution method in presence of clavulanic acid; assay type: functional; method in brief: as §4
[21] = tested on: Enterobacter cloacae; assay: Antimicrobial activity against aac(6')-Ib-cr-negative Enterobacter cloacae GZ47T harboring qnrB gene by agar dilution method; assay type: functional
[22] = tested on: Enterobacter cloacae; assay: Antimicrobial activity against aac(6')-Ib-cr-negative Enterobacter cloacae GZ51T harboring qnrA gene by agar dilution method in presence of clavulanic acid; assay type: functional; method in brief: as §6
[23] = tested on: Citrobacter freundii; assay: Antimicrobial activity against aac(6')-Ib-cr-positive Citrobacter freundii PU55 harboring GyrA T83I, ParC S80I mutant, wild-type GyrB, qnrA genes by agar dilution method in presence of clavulanic acid; assay type: functional; method in brief: as §1
[24] = tested on: Klebsiella pneumoniae; assay: Antimicrobial activity against aac(6')-Ib-cr-positive Klebsiella pneumoniae SY26 harboring GyrA S83I, ParC S80I mutant, wild-type GyrB and qnrB genes by agar dilution method; assay type: functional; method in brief: as §5
[25] = tested on: Klebsiella pneumoniae; assay: Antimicrobial activity against aac(6')-Ib-cr-positive Klebsiella pneumoniae WH99 harboring wild-type GyrA, ParC, GyrB and qnrB genes by agar dilution method in presence of clavulanic acid; assay type: functional; method in brief: as §4
[26] = tested on: Klebsiella pneumoniae; assay: Antimicrobial activity against aac(6')-Ib-cr-negative Klebsiella pneumoniae SY22 harboring GyrA S83I, ParC S80I mutant, wild-type GyrB and qnrS genes by agar dilution method; assay type: functional; method in brief: as §1
[27] = tested on: Enterobacter cloacae; assay: Antimicrobial activity against aac(6')-Ib-cr-positive Enterobacter cloacae FJ63T harboring qnrS gene by agar dilution method; assay type: functional
[28] = tested on: Klebsiella pneumoniae; assay: Antimicrobial activity against aac(6')-Ib-cr-positive Klebsiella pneumoniae GZ40 harboring GyrA S83I, ParC S80I mutant, wild-type GyrB and qnrB genes by agar dilution method in presence of clavulanic acid; assay type: functional; method in brief: as §4
[29] = tested on: Klebsiella pneumoniae; assay: Antimicrobial activity against aac(6')-Ib-cr-positive Klebsiella pneumoniae GZ40T harboring qnrB gene by agar dilution method
[30] = tested on: Klebsiella pneumoniae; assay: Antimicrobial activity against aac(6')-Ib-cr-negative Klebsiella pneumoniae SY22T harboring qnrS gene by agar dilution method in presence of clavulanic acid; assay type: functional; method in brief: as §6
[31] = tested on: Klebsiella pneumoniae; assay: Antimicrobial activity against aac(6')-Ib-cr-positive Klebsiella pneumoniae WH99T harboring qnrB gene by agar dilution method; assay type: functional; method in brief: as §3

CCN1CCN(C(=O)N[C@@H](C(=O)N[C@@H]2C(=O)N3[C@@H]2SC(C)(C)[C@@H]3C(=O)O)c2ccccc2)C(=O)C1=O [PIPERACILLIN]
MIC [1]: 1 µg/mL
MIC [2]: 16 µg/mL
MIC [3]: 2 µg/mL
MIC [4]: 2 µg/mL
MIC [5]: 1 µg/mL
MIC [6]: 2 µg/mL
MIC [7]: > 256 µg/mL
MIC [8]: 4 µg/mL
MIC [9]: 1 µg/mL
MIC [10]: 8 µg/mL
MIC [11]: 2 µg/mL

CO/N=C(\C(=O)N[C@@H]1C(=O)N2C(C(=O)O)=C(COC(C)=O)CS[C@H]12)c1csc(N)n1 [CEFOTAXIME]
MIC [12]: 32 µg/mL (≈ 70.3 µM)
MIC [13]: 64 µg/mL (≈ 141 µM)
MIC [14]: 8 µg/mL
MIC [15]: 32 µg/mL
MIC [16]: 64 µg/mL (≈ 141 µM)
MIC [17]: 128 µg/mL
MIC [18]: 0.032 µg/mL
MIC [19]: 1 µg/mL
MIC [20]: 1 µg/mL
MIC [21]: 0.25 µg/mL (≈ 0.549 µM)
MIC [22]: 0.032 µg/mL
MIC [23]: 256 µg/mL
MIC [24]: 8 µg/mL (≈ 17.6 µM)
MIC [25]: 64 µg/mL
MIC [26]: 2 µg/mL (≈ 4.39 µM)
MIC [27]: 32 µg/mL (≈ 70.3 µM)
MIC [28]: 0.5 µg/mL
MIC [29]: 0.032 µg/mL (≈ 0.0703 µM)
MIC [30]: 0.032 µg/mL
MIC [31]: 16 µg/mL (≈ 35.1 µM)
